# HTRA1 inhibitor: blocks human HTRA1 serine peptidase. Q92743. inhibition, % at 5.96 µM. AID 504803. recombinant HTRA1, FP-rhodamine activity-based probe, fluorescence polarization. 340,000 compounds, 0.5% hits; in the data active = inhibition above about 36%
# ARNT-TACC3 inh: disruptors of human ARNT/TACC3 interaction | AlphaScreen His-ARNT PAS-B/GST-TACC3 binding, luminescence; TACC3 fragment carries E629A point mutation | inhibition, % at 9.99 µM | 390,000 compounds, 0.66% hits | Q9Y6A5;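 active = mean inhibition of replicates at least 50% and at least half of replicates each reaching 50%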
# SIAE inh: inhibitors of human sialic acid acetylesterase SIAE; SIAE FP-Rh probe binding, fluorescence polarization; inhibition, % at 9.66 µM; 370,000 compounds, 0.69% hits;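 active = inhibition above a cutoff: mean of compounds within the control limits plus 3 SD of those, cut at about 17% in these data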
# Target sequence (Q9HAT2 whole entry, looked up): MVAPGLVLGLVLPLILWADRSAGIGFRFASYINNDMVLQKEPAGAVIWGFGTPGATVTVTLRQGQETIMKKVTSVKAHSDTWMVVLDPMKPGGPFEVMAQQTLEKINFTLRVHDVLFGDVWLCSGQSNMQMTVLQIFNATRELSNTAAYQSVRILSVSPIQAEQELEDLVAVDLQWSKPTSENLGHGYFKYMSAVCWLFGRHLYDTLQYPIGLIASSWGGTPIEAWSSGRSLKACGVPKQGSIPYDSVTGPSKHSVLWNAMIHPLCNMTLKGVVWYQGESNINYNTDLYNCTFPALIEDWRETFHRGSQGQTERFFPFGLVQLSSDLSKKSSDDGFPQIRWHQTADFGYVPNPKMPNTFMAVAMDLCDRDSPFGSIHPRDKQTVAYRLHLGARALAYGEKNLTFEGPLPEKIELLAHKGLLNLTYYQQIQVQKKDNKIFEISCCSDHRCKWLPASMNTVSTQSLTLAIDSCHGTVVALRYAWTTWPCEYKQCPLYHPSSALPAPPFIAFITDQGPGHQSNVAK
# ABHD4 inh: ABHD4 (mouse) inhibition, primary FP screen; purified mABHD4, FP-Rh probe fluorescence polarization; inhibition, % at 8.92 µM; AID 720543; 370,000 compounds, 0.54% hits;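 active = inhibition exceeding the mean over every tested compound plus 3 SD, cut at about 30% in these data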
#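 Assay system: mouse ABHD4 enzyme, wild type / Also added: fluorescent activity-based probe FP-Rh / Doses: single nominal dose of 8.92 µM, 0.89% DMSO final / Timing: 45 min compound pre-incubation plus 60 min probe step, 25 °C / Signal: FP readout, ex 525 nm / em 598 nm / Control set: S159A mutant/DMSO as 100%, compound-well median as 0%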
# TCR CD3 inh: human TCR-CD3 binding inhibition | TAMRA-labeled TCR probe fluorescence, biochemical | inhibition, % at 9.4 µM | 360,000 compounds, 0.37% hits | AID 651800; in the data active = inhibition above about 19%;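 note: recombinant mutant TCR 2C K166C tagged with TAMRA read by polarization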
# ABHD4 confirm: confirmation of mouse ABHD4 inhibitors; inhibition, % at 8.92 µM; purified mABHD4, FP-Rh probe fluorescence polarization; shares compounds with ABHD4 inh; 1,800 compounds, 55% hits;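 active = mean inhibition across replicates above the hit cutoff set in the primary screen, cut at about 30% in these data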
# SIAE inh conf: human SIAE inhibition, confirmation; 2,300 compounds, 13% hits; inhibition, % at 9.66 µM; SIAE FP-Rh activity-based probe, fluorescence polarization; shares compounds with SIAE inh;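 active = mean inhibition of the replicates above the hit cutoff set in the primary screen, cut at about 17% in these data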;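 note: inhibitors lower polarization as more probe stays unbound to SIAE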
# Numbers stand for hits; i = inactive; nt = not tested or not shown. In the library only some 1.8% were active in any assay of this set; here they are far more common.
SMILES,HTRA1 inhibitor,ARNT-TACC3 inh,SIAE inh,ABHD4 inh,TCR CD3 inh,ABHD4 confirm,SIAE inh conf
CCCOc1ccc2c(c1)C(=NN=C(N)N)c1cc(OCCC)ccc1-2,i,i,18.0,38.0,i,51.1,i
CC1=CC(=O)C=CC1=Nc1ccc(N(C)C)cc1,nt,nt,17.2,63.6,i,56.7,i
CN(C)C(=O)C[C@H]1C[C@H]2c3cc(NS(C)(=O)=O)ccc3O[C@H]2[C@H](CO)O1,nt,i,nt,nt,nt,nt,nt
Cc1nn(-c2ccccc2)c(C)c1/C=N/Nc1nc2ccccc2[nH]1,i,i,23.8,42.0,i,56.0,37.2
Cc1[nH]c2ccccc2c1N=Nc1ccccc1C(=O)O,i,i,34.4,56.3,i,68.5,i
O=C(Nc1nnc(C2=COCCO2)o1)c1ccc(Br)cc1,i,i,i,i,i,nt,nt
Cc1cc[n+](-c2[nH]c(=O)sc2/C=N/NC([S-])=Nc2ccccc2)cc1C,i,nt,19.2,31.3,i,i,i
Cc1c(/C=N/Nc2nc3ccccc3[nH]2)c2ccccc2n1C,i,i,39.6,40.5,i,70.0,20.1
C[C@@H]1CN([C@@H](C)CO)C(=O)c2cccc(NC(=O)c3ccc(-c4nccs4)cc3)c2O[C@H]1CN(C)Cc1ccccc1,nt,i,nt,nt,nt,nt,nt
CC1CCCC(C)N1C(=O)COC(=O)c1cc([N+](=O)[O-])ccc1N1CCOCC1 (stereo unspecified),i,i,i,i,i,nt,nt
COc1ccc(S(=O)(=O)Nc2ccc3c(c2)C(=O)N([C@@H](C)CO)C[C@H](C)[C@@H](CN(C)Cc2ccccc2)O3)cc1,nt,i,nt,nt,nt,nt,nt
O=C(O)Cc1c[nH]c2cccc(O)c12,i,i,22.8,53.1,i,i,i
C=CCn1c(O)c(C2=c3ccccc3=NC2=O)sc1=Nc1ccc(O)cc1,i,i,20.7,34.6,i,73.5,i
Clc1ccc2c(N/N=C/c3cccc(Br)c3)ccnc2c1,i,i,27.2,31.5,i,31.3,35.4
COc1cc(/C=N/Nc2nc3ccccc3[nH]2)cc(OC)c1O,i,i,17.8,37.6,i,i,i
CN(C)c1ccc2c(c1)[C@@H]1C[C@H](CC(=O)NCc3cccc(F)c3)O[C@@H](CO)[C@@H]1O2,nt,i,nt,nt,nt,nt,nt
CN(C)CCOC(=O)Cc1ccc(Cl)cc1,i,nt,i,i,i,nt,nt
COc1ccc(Cn2c(O)c(/C=N/NC(=O)c3cccnc3)c3ccccc3c2=O)cc1,i,i,29.4,31.5,i,44.9,i
COc1ccc(N=Nc2cc(OC)c(N)cc2OC)cc1,i,i,i,i,i,nt,nt
COc1ccc2[nH]c3c(NCCC4=CCCCC4)ncnc3c2c1,i,i,49.6,38.6,i,60.5,45.0
Oc1ccc(Nc2ccc3ccccc3c2)cc1,nt,nt,19.7,39.3,i,56.4,i
CC1CCN(C2=C(NS(=O)(=O)c3ccccc3)C(=O)c3ccccc3C2=O)CC1,i,i,i,i,i,nt,nt
COc1cccc(NC(=S)Nc2ccc(O)cc2)c1,i,i,17.2,33.6,i,i,i
C[C@@H]1CN([C@H](C)CO)C(=O)c2cc(C#Cc3ccc(F)cc3)cnc2O[C@@H]1CN(C)C,nt,i,nt,nt,nt,nt,nt
O=C(O)c1cccc(N/N=C/C2=C(Cl)c3cc(Cl)ccc3SC2)c1,i,i,21.2,29.5,i,86.5,31.1
SMILES,HTRA1 inhibitor,ARNT-TACC3 inh,SIAE inh,ABHD4 inh,TCR CD3 inh,ABHD4 confirm,SIAE inh conf
O=c1nc2s/c(=C\c3ccc(-c4ccccc4[N+](=O)[O-])o3)c(=O)n2nc1-c1ccccc1,i,i,21.6,39.6,i,33.5,i
O=C(Nc1nc(-c2ccccc2)cs1)c1ccc(=O)[nH]c1,i,i,i,i,i,nt,nt
O=C(O)c1ccc(N=N/C(=N\Nc2ccc(C(=O)O)cc2)c2ccccc2)cc1,i,nt,i,i,i,nt,nt
O=C(N/N=C/c1c(O)n(Cc2ccccc2)c(=O)c2ccccc12)c1cccnc1,i,i,26.0,62.2,i,73.0,i
O=S(=O)(Nc1ccc(O)c2ncccc12)c1ccccc1F,nt,nt,28.9,39.2,29.4,42.0,i
CC(=O)Oc1ccc2c(=O)c(Oc3ccccc3)coc2c1OC(C)=O,i,i,20.0,37.3,i,i,i
COc1ccc(CN(C)C[C@@H]2OCCCC[C@@H](C)Oc3ccc(NC(=O)Cc4ccccc4)cc3C(=O)N([C@H](C)CO)C[C@@H]2C)cc1,nt,i,nt,nt,nt,nt,nt
